# Results: ChEMBL document CHEMBL1150304, “Synthesis of new heteroaryl and heteroannulated indoles from dehydrophenylalanines: Antitumor evaluation” (2008)
# Assays:
# Type in all cases: functional
# MCF7 = experiment: Antitumor activity against human MCF7 cells after 48 hrs; conditions: MCF7, 48 h
# Summary of the method: (§1)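 NCI-derived lines grown as monolayers in RPMI-1640 with 5% heat-inactivated FBS and 2 mM glutamine, 37 °C, 5% CO2. Plated at 1.5 × 10⁵ cells/mL (MCF-7, SF-268) or 0.75 × 10⁴ cells/mL (NCI-H460) and incubated 24 h. Continuous 48 h exposure to five serial concentrations (DMSO ≤0.5%). Sulforhodamine B stain, A492. GI50 is 50% net-growth inhibition from dose-response curves. Experiments run independently in duplicate.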
# NCI-H460 = experiment: Antitumor activity against human NCI-H460 cells after 48 hrs; conditions: NCI-H460, 48 h; summary of the method: as §1
# SF-268 = experiment: Antitumor activity against human SF268 cells after 48 hrs; conditions: SF-268, 48 h; summary of the method: as §1
GI50 (MCF7),GI50 (NCI-H460),SMILES,GI50 (SF-268)
11 µM,12.7 µM,COC(=O)c1[nH]c2ccccc2c1-c1cccc2c1sc1ccccc12,17 µM
72.7 µM,40.3 µM,COC(=O)c1[nH]c2ccc3c4ccccc4sc3c2c1-c1ccccc1,50 µM
26.5 µM,18 µM,COC(=O)c1[nH]c2ccccc2c1-c1cccc2c1oc1ccccc12,35 µM
0.0428 µM,0.094 µM,COc1cccc2c1C(=O)c1c(O)c3c(c(O)c1C2=O)C[C@@](O)(C(=O)CO)C[C@@H]3O[C@H]1C[C@H](N)[C@H](O)[C@H](C)O1 [DOXORUBICIN],0.094 µM
